Assay outcomes from PubChem BioAssay.
Hits are enriched below; roughly 1.4% of the tested compounds scored in any of these assays.
OPRM1-OPRD1 inv = mu-delta opioid heterodimer inverse agonism. P35372+P41143. cell-based MOR-DOR heterodimer luminescence. inhibition, % at 9.3 µM. 340,000 tested, 0.21% active. AID 504357; in the data active = inhibition above about 22%, passing the limit was not always enough;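 also: 0% = cells with DMSO and 100% = wells without cells with DMSO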
HTR5A ag ctr = counter-screen for OPRM1-OPRD1 agonists: human HTR5A agonism | P47898 | HTR5A agonist assay, luminescence, cell-based | activation, % at 9.3 µM | 340,000 tested, 0.61% active; in the data active = activation mostly above about 9.5%, no sharp cut-off; inactive = mostly below about 7.6%;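 also: 0% = cells with vehicle only and 100% = reference agonist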
HTR5A inv ctr = counter-screen for OPRM1-OPRD1 inverse agonists: human HTR5A inverse agonism | P47898 | HTR5A cell line, luminescence | inhibition, % at 9.3 µM | 340,000 tested, 0.083% active | AID 504634; in the data active = inhibition mostly above about 23%, no sharp cut-off; inactive = mostly below about 18%;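 also: 0% = cells with DMSO and 100% = no-cell wells with DMSO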
OPRM1-OPRD1 ag = OPRM1-OPRD1 heterodimerization agonism. cells, luminescence. P35372+P41143. activation, % at 9.3 µM. 340,000 tested, 0.3% active; in the data active = activation above about 18%;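 also: 0% = vehicle-treated cells and 100% = reference agonist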
Hep lipid drop = hepatic lipid droplet formation modulation; AML12 mouse hepatocytes, oleate lipid droplets, BODIPY imaging; inhibition, % at 6.5 µM; 240,000 tested, 0.4% active; AID 1656;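 active = lipid droplet intensity inhibited by at least 50%, with more than 500 cells counted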
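Material – AML12 mouse liver cells · Also added – oleate loading, 100 µM · Compound dosing – 6.5 µM single-point dosing · Times – overnight treatment with compound plus oleate · Measured by – fluorescence imaging, 20x objective, two fields per well · Read-out – percent inhibition of filter-corrected integrated lipid droplet intensity per well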
Active calls of the source: *; · = not tested or not shown.

SMILES | OPRM1-OPRD1 inv | HTR5A ag ctr | HTR5A inv ctr | OPRM1-OPRD1 ag | Hep lipid drop
COc1ccc(CCNC(=O)c2ccc3c(c2)OCCO3)cc1 | 6 | 0 | 1 | -1 | 1
CCOC(=O)C1(CCOC)CCN(Cc2ccc(COC)o2)CC1 | -1 | 12* | -5 | 0 | -5
Cc1ccc(C(=O)C(C)OC(=O)Cn2[nH]c(=O)c3ccccc3c2=O)cc1C (stereo not given) | 16 | 12* | -45 | -3 | 0
Cc1ccc(C)c(Cn2cnc3c(nnn3-c3ccc(F)cc3)c2=O)c1 | -32 | 10* | -26 | 6 | ·
COc1ccccc1-c1ccc(SCc2ccc(F)cc2)nn1 | -2 | 9.5* | -26 | 0 | -16
Cc1n[nH]c(C)c1S(=O)(=O)N1CCCC(C(=O)O)C1 (stereo not given) | 10 | -4 | 9 | -2 | ·
COc1cccc(OC)c1C(=O)OCCCOC(=O)c1c(OC)cccc1OC | 14 | -2 | -32 | -3 | -7
CC(C)(C)n1nnnc1C(c1ccc(Cl)cc1)N1CCCc2ccccc21 (stereo not given) | 13 | 3 | 14 | -2 | 9
Cc1ccc(C(OCC(C)(C)C[N+](C)(C)C)c2ccccc2)cc1 (stereo not given) | 6 | -1 | 4 | -1 | 14
CCOc1ccccc1NC(=O)c1ccc2c(c1)C(=O)N(CC)C2=O | 8 | 4 | -5 | -2 | -1
COc1ccccc1NS(=O)(=O)c1cccc(C(=O)N/N=C/c2c(C)nn(-c3ccccc3)c2N2CCCC2)c1 | 3 | 2 | -6 | -1 | -22
CC(C)(C)NC(=O)CC1C[C@H](C(=O)N2CCOCC2)[C@@]2(CCC3CCCC3)c3[nH]c4ccccc4c3CCN2C1=O (stereo not given in full) | -9 | 8.6* | -29 | 2 | ·
COc1ccc(C(F)(F)F)cc1N/C=C/c1nnnn1-c1ccc2ccccc2c1 | -4 | 12* | -41 | 1 | 6
COc1ccc(C(=O)c2no[n+]([O-])c2C(=O)c2ccc(OC)cc2)cc1 | -200 | 26* | -56 | 40* | ·
CCCN1CCN(C(=O)Cn2nc(CC)n3c(cc4sccc43)c2=O)CC1 | 18 | -2 | 6 | -4 | -10
CC(C)NC(=S)N/N=C1\CCCc2ccccc21 | -14 | 11* | -29 | 3 | 6
CCOc1ccc(N2C(=O)CC(NCCc3ccncc3)C2=O)cc1 (stereo not given) | 11 | -4 | 18 | -2 | 1
CC(C)c1cc(NCCOCCO)n2c(nc3ccccc32)c1C#N | 17 | 1 | -4 | -3 | -16
O=C1c2cc([N+](=O)[O-])ccc2-c2cc(Cl)c(NC(=O)C(F)(F)F)cc21 | 1 | -3 | 11 | 0 | ·
CC(=O)Oc1ccc(C(c2ccc(OC(C)=O)cc2)c2ccccn2)cc1 | -313 | 34* | -120 | 58* | 1
Nc1nonc1-n1nnc(C(=O)N/N=C/c2cccc(Cl)c2)c1-c1ccc2c(c1)OCO2 | 8 | 10* | 16 | -2 | -6
Cc1ccc(N(CC(=O)N/N=C/c2cc(C)n(-c3ccccc3)c2C)S(C)(=O)=O)c(C)c1 | 15 | 13* | -16 | -4 | 0
Cc1noc(C)c1S(=O)(=O)N(C)C[C@H]1Oc2c(NC(=O)C3CCCCC3)cccc2C(=O)N([C@H](C)CO)C[C@@H]1C | 5 | 0 | 1 | -1 | ·
CCCC(C(=O)c1ccccc1)n1cncn1 (stereo not given) | 12 | 11* | -27 | -2 | 0
O=S(=O)(c1ccc2c(c1)OCCO2)N1CCN(Cc2ccccc2)CC1 | 4 | 14* | -14 | -1 | -4
SMILES | OPRM1-OPRD1 inv | HTR5A ag ctr | HTR5A inv ctr | OPRM1-OPRD1 ag | Hep lipid drop
CCN(c1ccc(C)cc1C)S(=O)(=O)c1nnc(NC(=O)C(C)(C)C)s1 | -27 | 9.9* | -38 | 6 | 4
CC1=NNC(=O)/C1=C\c1cn(-c2ccccc2)nc1-c1ccc(F)cc1 | -34 | 17* | -46 | 7 | 25
Cc1cccc(NC(=O)C2(C)CC3c4ccccc4C2c2ccccc23)c1 (stereo not given) | -73 | 10* | -37 | 14 | ·
COc1cc(/C=C/C(=O)OCC(=O)Nc2cc(C)c(C)cc2[N+](=O)[O-])ccc1O | 12 | 11* | -36 | -2 | -2
COc1cccc(CNC(=O)Cc2ccc(-c3ccccc3)cc2)c1 | -2 | 0 | 0 | 0 | -3
O=C(c1ccc2c3c(cccc13)CC2)C1CCCN(C(=O)c2ccc(=O)[nH]c2)C1 (stereo not given) | -6 | 13* | -35 | 1 | 0
CC1CC1C(=O)OCC(=O)Nc1ccc2[nH]c(=O)[nH]c2c1 (stereo not given) | -5 | 1 | -3 | 1 | ·
Cc1cccc(NC(=O)c2cc(C)nc3ccccc23)c1 | 7 | 14* | -50 | -1 | -17
O=C(CSc1nc2[nH]ncc2c(=O)[nH]1)Nc1ccc(Cl)cc1 | 10 | -6 | 16 | -1 | ·
CC(=O)c1cccc(NC(=O)CN(Cc2ccccc2)S(C)(=O)=O)c1 | 1 | -1 | 6 | 0 | -8
CS(=O)(=O)N(CC(=O)NC1CC1)C1CCCCC1 | 4 | -1 | 15 | -1 | -4
COc1ccc(-c2csc(C3=C(O)CN(C(C)C)C3=N)n2)cc1OC | 4 | 4 | 16 | -1 | 14
CC(=O)c1cccc(NC(=O)NCc2ccccn2)c1 | -5 | 1 | -33 | 1 | 10
COc1ccc(CNC(=O)[C@@H](C)NC(=O)C2CCN(C(=O)[C@@H](N)CCSC)CC2)cc1 | 7 | 0 | -19 | -1 | 1
O=C(c1ccc(-c2cccc(C(F)(F)F)c2)o1)N1CCCC(C(F)(F)F)C1 (stereo not given) | -33 | 11* | -29 | 6 | ·
Cc1cc(NC(=O)CSc2nnc(-c3ccccc3F)n2N)no1 | 13 | 1 | -5 | -3 | ·
O=C(Nc1cc(Cl)ccn1)C1(c2ccccc2)CC1(Cl)Cl (stereo not given) | -57 | -4 | 5 | 11 | 5
CN1CCN(C2=C(NS(=O)(=O)c3cccs3)C(=O)c3ccccc3C2=O)CC1 | -10 | 8 | -22 | 2 | -8
CC(C)N(C(=O)[C@H]1C[C@H](CC(=O)NCC23CC4CC(CC(C4)C2)C3)C(=O)N2CCc3c([nH]c4ccc(Cl)cc34)[C@]12C)C(C)C | -8 | 4.2* | -14 | 2 | ·
O=C(NCC1CCCO1)c1cccc(S(=O)(=O)Nc2ccc(SC(F)F)cc2)c1 (stereo not given) | 2 | -2 | -16 | -1 | ·
Cc1ccc2nc(N3CCOCC3)c(C=O)cc2c1 | 12 | -3 | 8 | -2 | 11
CC(=O)c1cccc(NC(=O)NCc2cccs2)c1 | -1 | 11* | -35 | 0 | -3
COC(=O)c1sc2cc([N+](=O)[O-])cc(SCC(C)C)c2c1N | -5 | -1 | 3 | 1 | 56*
C/C(=C\C(=O)c1ccccc1)Nc1ccc(O)cc1 | -48 | -1 | -10 | 10 | 0
CCCOc1ccc(-c2c(C(=O)N/N=C/c3ccc(C)o3)nnn2-c2nonc2N)cc1 | -101 | 9.8* | -37 | 19* | 0
Cc1cc(-n2c(C)cc(C(=O)CSc3ncnc4ccccc34)c2C)no1 | -41 | 16* | -19 | 7 | ·
COc1ccc(CCNC(=O)COC(=O)/C=C/c2ccc(OCC#N)c(OC)c2)cc1OC | -1 | 0 | -21 | 0 | 24
O=C(CSc1nnc(-c2ccccc2)n1-c1ccc(Cl)cc1)N/N=C/c1ccccc1C(=O)O | -5 | 12* | -15 | 1 | 9
